ChEMBL document CHEMBL3112517, “Identification of dihydrostilbenes in Pholidota chinensis as a new scaffold for GABAA receptor modulators” (Bioorg Med Chem, 2014)
Calls of active or inactive are those of the source. The rule behind the calls is not given here.

Columns and labels:
[1] = Potency index, ratio of compound activity for modulation of rat GABAA alpha1beta2gamma2S receptor assessed as EC3 to 10 GABA-induced chloride ion current to clotiazepam activity for modulation of GABAA alpha1beta2gamma2S receptor (unknown origin) assessed as potentiation of EC5 to 10 GABA-induced chloride ion current
Homo sapiens = species: Homo sapiens; experiment: Modulation of GABAA alpha4beta2gamma2S receptor (unknown origin) expressed in Xenopus laevis oocytes assessed as potentiation of EC3 to 10 GABA-induced chloride ion current at holding potential -70 mV at 1 to 300 uM by two-microelectrode voltage clamp assay relative to GABA-treated control; format: cell-based
[2] = molecular target: GABA A receptor alpha-3/beta-2/gamma-2 (Homo sapiens) (UniProt P47870+P18507+P34903); experiment: Modulation of GABAA alpha3beta2gamma2S receptor (unknown origin) expressed in Xenopus laevis oocytes assessed as potentiation of EC3 to 10 GABA-induced chloride ion current at holding potential -70 mV at 1 to 300 uM by two-microelectrode voltage clamp assay relative to GABA-treated control; format: cell-based
[3] = molecular target: GABA A receptor alpha-2/beta-2/gamma-2 (Homo sapiens) (UniProt P47870+P18507+P47869); experiment: Modulation of GABAA alpha2beta2gamma2S receptor (unknown origin) expressed in Xenopus laevis oocytes assessed as potentiation of EC3 to 10 GABA-induced chloride ion current at holding potential -70 mV at 1 to 300 uM by two-microelectrode voltage clamp assay relative to GABA-treated control; format: cell-based
[4] = molecular target: T1, GABA A receptor alpha-2/beta-2/gamma-2 (Homo sapiens, UniProt P18507+P47869+P47870); experiment: Modulation of GABAA alpha2beta2gamma2S receptor (unknown origin) expressed in Xenopus laevis oocytes assessed as potentiation of EC3 to 10 GABA-induced chloride ion current at holding potential -70 mV by two-microelectrode voltage clamp assay; format: cell-based
T1 sequence (P47870 whole entry): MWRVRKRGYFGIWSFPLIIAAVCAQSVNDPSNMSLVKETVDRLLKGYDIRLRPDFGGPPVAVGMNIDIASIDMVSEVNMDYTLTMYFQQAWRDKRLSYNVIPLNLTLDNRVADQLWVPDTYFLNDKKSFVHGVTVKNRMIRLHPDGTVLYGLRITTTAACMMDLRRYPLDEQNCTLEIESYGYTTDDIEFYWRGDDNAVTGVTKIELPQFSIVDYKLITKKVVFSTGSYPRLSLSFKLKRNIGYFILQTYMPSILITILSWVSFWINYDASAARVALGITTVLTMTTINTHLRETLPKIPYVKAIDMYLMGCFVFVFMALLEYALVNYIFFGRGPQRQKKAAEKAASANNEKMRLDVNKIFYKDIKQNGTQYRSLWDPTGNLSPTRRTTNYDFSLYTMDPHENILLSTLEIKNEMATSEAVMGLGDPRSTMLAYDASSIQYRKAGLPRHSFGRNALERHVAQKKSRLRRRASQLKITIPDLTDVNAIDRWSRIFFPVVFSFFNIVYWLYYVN
T1 sequence (P18507 whole entry): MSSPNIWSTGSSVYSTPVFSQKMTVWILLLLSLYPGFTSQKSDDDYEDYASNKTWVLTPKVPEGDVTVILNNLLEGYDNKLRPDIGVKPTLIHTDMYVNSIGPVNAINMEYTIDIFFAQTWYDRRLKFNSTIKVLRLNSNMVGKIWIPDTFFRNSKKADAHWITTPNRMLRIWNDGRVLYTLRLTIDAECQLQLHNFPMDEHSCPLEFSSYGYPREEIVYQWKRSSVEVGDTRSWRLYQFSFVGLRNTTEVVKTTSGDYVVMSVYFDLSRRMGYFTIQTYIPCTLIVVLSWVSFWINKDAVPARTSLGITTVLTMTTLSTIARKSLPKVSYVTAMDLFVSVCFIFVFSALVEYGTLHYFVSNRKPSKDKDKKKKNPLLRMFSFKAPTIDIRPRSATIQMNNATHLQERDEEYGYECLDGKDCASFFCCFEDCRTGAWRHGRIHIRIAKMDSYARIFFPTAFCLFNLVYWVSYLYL
T1 sequence (P47869 whole entry): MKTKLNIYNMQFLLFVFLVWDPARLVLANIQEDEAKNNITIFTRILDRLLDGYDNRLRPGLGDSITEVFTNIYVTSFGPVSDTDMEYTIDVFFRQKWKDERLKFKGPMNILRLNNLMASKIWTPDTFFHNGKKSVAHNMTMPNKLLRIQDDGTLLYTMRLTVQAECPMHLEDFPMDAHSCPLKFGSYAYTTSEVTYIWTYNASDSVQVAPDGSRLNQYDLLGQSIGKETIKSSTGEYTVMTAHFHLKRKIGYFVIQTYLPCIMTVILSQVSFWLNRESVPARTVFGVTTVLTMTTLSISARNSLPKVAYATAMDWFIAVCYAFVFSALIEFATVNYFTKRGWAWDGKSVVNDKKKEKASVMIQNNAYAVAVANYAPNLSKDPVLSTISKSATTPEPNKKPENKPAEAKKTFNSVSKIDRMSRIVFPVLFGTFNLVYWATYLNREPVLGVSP

Rattus norvegicus [5] = species: Rattus norvegicus; experiment: Agonist activity rat GABAA alpha1beta2gamma2S receptor expressed in Xenopus laevis oocytes assessed as potentiation of GABA-induced chloride ion current at holding potential -70 mV at <100 uM compound treated prior to GABA challenge by two-microelectrode voltage clamp assay; format: cell-based
Rattus norvegicus [6] = species: Rattus norvegicus; experiment: Allosteric modulation of rat GABAA alpha1beta2gamma2S receptor expressed in Xenopus laevis oocytes assessed as potentiation of EC3 to 10 GABA-induced chloride ion current at holding potential -70 mV at 1 to 300 uM by two-microelectrode voltage clamp assay relative to GABA-treated control; format: cell-based
Procedure, shortened: (§1)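 Stage V–VI Xenopus laevis oocytes were injected with 50 nL of rat α1, β2 and γ2S cRNA mixed 1:1:10 (about 300–3000 pg/nL per subunit), stored at 18 °C in ND96, and recorded on days 1–5. Two-electrode clamp was at −70 mV in pH 7.4 HEPES bath. Compound was applied by fast perfusion with GABA EC3–10, in 1% DMSO final. Enhancement = I(GABA+Comp)/IGABA − 1.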

[7] = (§2) Allosteric modulation of rat GABAA alpha1beta2gamma2S receptor expressed in Xenopus laevis oocytes assessed as potentiation of EC3 to 10 GABA-induced chloride ion current at holding potential -70 mV by two-microelectrode voltage clamp assay; format: cell-based; procedure, shortened: as §1
Rattus norvegicus [8] = species: Rattus norvegicus; experiment: as §2; format: cell-based; procedure, shortened: as §1

Compound: COc1cc(O)cc(CCc2cccc(O)c2)c1 [BATATASIN III]
- Ratio [1]: 4
- Imax (Homo sapiens): 1590%
- Imax [2]: 1690%
- Imax [3]: 1030%
- EC50 [4]: 80.8 µM
- Activity (Rattus norvegicus [5]): inactive
- Imax (Rattus norvegicus [6]): 1510%
- EC50 [7]: 52.5 µM
- Activity (Rattus norvegicus [8]): Dose-dependent effect
